Reference: ChEMBL document CHEMBL1149082, “Discovery of novel thieno[2,3-d]pyrimidin-4-yl hydrazone-based inhibitors of Cyclin D1-CDK4: synthesis, biological evaluation, and structure-activity relationships” (Bioorg Med Chem Lett, 2009)
pIC50: −log10 of the molar value. ≈ marks a conversion by molar mass, not a printed value. Calls of active or inactive are those of the source. The calls are words filed in the database; no cut-off is given here.

What was measured:
[1] = target: Cyclin-dependent kinase 2 (Homo sapiens, UniProt P24941); test: Inhibition of CDK2-mediated retinoblastoma protein phosphorylation by dose-response curve analysis
Summary of the method: (§1)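 Kinase assay read as Rb phosphorylation by cyclin D1-CDK4 or cyclin E-CDK2. IC50 is the concentration (μg/mL) giving 50% inhibition of Rb phosphorylation, read from the dose-response curve. Values are means of at least two determinations.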

[2] = target: T1, Cyclin-dependent kinase 4 (Homo sapiens, UniProt P11802); test: Inhibition of CDK4-mediated retinoblastoma protein phosphorylation by dose-response curve analysis; summary of the method: as §1
PC-6 = test: Antiproliferative activity against human PC6 cells by dose-response curve analysis; format: functional, cell-based
Summary of the method: (§2)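 Cell growth inhibition measured from dose-response curves at ten concentrations. IC50 is the concentration giving 50% growth inhibition, read from these curves.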

HCT-116 [3] = test: Antiproliferative activity against human HCT116 cells by dose-response curve analysis; format: functional, cell-based; summary of the method: as §2
HCT-116 [4] = test: Cell cycle arrest in human HCT116 cells assessed as decrease in accumulation at S phase at 500 ng/mL after 16 hrs by FACS analysis; format: functional, cell-based
Summary of the method: (§3)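 HCT116 cells exposed to test compound at various concentrations for 16 hr, then collected. DNA content measured by flow cytometry to assign G1, S and G2/M fractions.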

Mus musculus [5] = test: Toxicity in nude mouse xenografted with human HCT116 cells assessed as death at 200 mg/kg, po qd for 4 days; format: organism-based, HCT-116; set-up: dose 200 mg/kg, route oral; conditions: in vivo, 96 h
Summary of the method: (§4)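 Mice bearing HCT116 colon solid tumours (n=5 per group) dosed as the hydrochloride salt dissolved in 40% Captisol at 200 mg/kg once daily for 4 days (qdx4), i.v. or p.o. Toxicity recorded as the number of mice dead from toxicity over the number used, with maximum body-weight loss also noted.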

MKN-28 = test: Antiproliferative activity against human MKN28 cells by MTT assay; format: functional, cell-based; summary of the method: as §2
[6] = Solubility in 40% captisol; format: physicochemical
HCT-116 [7] = test: Antiproliferative activity against docetaxal-resistant human HCT116 cells by MTT assay; format: functional, cell-based; summary of the method: as §2
P388 = test: Antiproliferative activity against mouse P388 cells by MTT assay; format: functional, cell-based; summary of the method: as §2
Mus musculus [8] = test: Toxicity in nude mouse xenografted with human HCT116 cells assessed as maximum body weight loss at 200 mg/kg, iv qd for 4 days; format: organism-based, HCT-116; set-up: dose 200 mg/kg, route intravenous; conditions: in vivo, 96 h
Summary of the method: (§5)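 HCT116 solid tumours in mice. Hydrochloride salt dissolved in 40% Captisol, dosed 200 mg/kg once daily for 4 days (qdx4), i.v. or p.o. Read-outs: maximum inhibition rate of tumour volume, maximum body weight loss, and toxic deaths out of 5 mice.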

Mus musculus [9] = test: Toxicity in nude mouse xenografted with human HCT116 cells assessed as maximum body weight loss at 200 mg/kg, po qd for 4 days; format: organism-based, HCT-116; set-up: dose 200 mg/kg, route oral; conditions: in vivo, 96 h; summary of the method: as §5
MDA-MB-231 = test: Antiproliferative activity against human MDA-MB-231 cells by MTT assay; format: functional, cell-based; summary of the method: as §2
Mus musculus [10] = test: Toxicity in nude mouse xenografted with human HCT116 cells assessed as death at 200 mg/kg, iv qd for 4 days; format: organism-based, HCT-116; set-up: dose 200 mg/kg, route intravenous; conditions: in vivo, 96 h; summary of the method: as §4
HCT-116 [11] = test: Cell cycle arrest in human HCT116 cells assessed as accumulation at G1 phase at 500 ng/mL after 16 hrs by FACS analysis; format: functional; summary of the method: as §3
WiDr = test: Antiproliferative activity against human WiDr cells by MTT assay; format: functional, cell-based; summary of the method: as §2
HCT-116 [12] = test: Antitumor activity against human HCT116 cells xenografted in nude mouse assessed as maximum inhibition of […] growth at 200 mg/kg, iv qd for 4 days; format: functional; conditions: HCT-116, 96 h; summary of the method: as §5
MDA-MB-468 = test: Antiproliferative activity against human MDA-MB-468 cells by MTT assay; format: functional, cell-based; summary of the method: as §2
DLD-1 = test: Antiproliferative activity against human DLD1 cells by MTT assay; format: functional, cell-based; summary of the method: as §2
HCT-116 [13] = test: Antiproliferative activity against SN2-3-resistant human HCT116 cells by MTT assay; format: functional, cell-based; summary of the method: as §2
HCT-116 [14] = test: Cell cycle arrest in human HCT116 cells assessed as decrease in accumulation at G2/M phase at 500 ng/mL after 16 hrs by FACS analysis; format: functional, cell-based; summary of the method: as §3
[15] = Antiproliferative activity against mouse B16-BL6 cells by MTT assay; format: functional, cell-based; summary of the method: as §2
HCT-116 [16] = test: Antitumor activity against human HCT116 cells xenografted in nude mouse assessed as maximum inhibition of […] growth at 200 mg/kg, po qd for 4 days; format: functional; conditions: HCT-116, 96 h; summary of the method: as §5
[17] = target: T1, Cyclin-dependent kinase 4; test: Inhibition of CDK4-mediated retinoblastoma protein phosphorylation up to 20 ug/mL by dose-response curve analysis; summary of the method: as §1

T1 sequence (P11802 whole entry): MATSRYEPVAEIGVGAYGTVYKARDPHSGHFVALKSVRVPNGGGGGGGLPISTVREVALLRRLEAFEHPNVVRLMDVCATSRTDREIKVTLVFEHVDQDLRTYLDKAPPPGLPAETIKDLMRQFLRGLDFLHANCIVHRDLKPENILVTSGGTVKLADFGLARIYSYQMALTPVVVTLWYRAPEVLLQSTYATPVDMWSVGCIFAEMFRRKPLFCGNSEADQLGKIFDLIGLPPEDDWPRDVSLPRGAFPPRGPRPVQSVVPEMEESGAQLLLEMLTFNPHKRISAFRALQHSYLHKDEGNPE

SMILES	pIC50 [1]	pIC50 [2]	IC50 (PC-6) [µg/mL]	IC50 (HCT-116 [3]) [µg/mL]	further results
CCc1c(C)sc2ncnc(N/N=C\c3cccs3)c12	4.40	4.28	–	–	–
CC(C)c1cc2c(N/N=C\c3ccco3)ncnc2s1	5.72	5.87	3.78 (≈ 13.2 µM)	–	–
CC(C)(C)c1cc2c(N/N=C\c3cccnc3)ncnc2s1	5.75	5.79	1.45 (≈ 4.66 µM)	–	–
CC(C)(C)c1cc2c(N/N=C\c3cccs3)ncnc2s1	5.75	6.42	–	–	–
CC(C)c1cc2c(N/N=C\c3cccnc3)ncnc2s1	5.63	5.73	0.889 (≈ 2.99 µM)	–	–
CC(C)c1cc2c(N/N=C\c3ccccn3)ncnc2s1	4.98	5.53	0.003 (≈ 0.0101 µM)	0.01 (≈ 0.0336 µM)	–
CC(C)(C)c1cc2c(N/N=C\c3cccc(CN4CCOCC4)n3)ncnc2s1	4.87	6.38	0.261 (≈ 0.636 µM)	0.363 (≈ 0.884 µM)	–
Cc1ccc(/C=N\Nc2ncnc3sc(C(C)(C)C)cc23)nc1	4.43	5.57	0.009 (≈ 0.0277 µM)	0.02 (≈ 0.0615 µM)	–
Cc1cccc(/C=N\Nc2ncnc3sc(C(C)(C)C)cc23)n1	4.67	5.80	0.258 (≈ 0.793 µM)	0.268 (≈ 0.823 µM)	–
CC(C)(C)c1cc2c(N/N=C\c3cccc(CN)n3)ncnc2s1	4.98	5.76	0.036 (≈ 0.106 µM)	0.059 (≈ 0.173 µM)	–
CC(C)c1cc2c(N/N=C\c3ccncc3)ncnc2s1	5.95	6.09	> 10	–	–
CC(C)(C)c1cc2c(N/N=C\c3ccccn3)ncnc2s1	5.05	5.54	0.009 (≈ 0.0289 µM)	0.014 (≈ 0.045 µM)	Activity (HCT-116 [4]): Active; Activity (Mus musculus [5]): Non-toxic; IC50 (MKN-28): 0.049 µg/mL (≈ 0.157 µM); solubility [6]: Soluble; IC50 (HCT-116 [7]): 0.007 µg/mL (≈ 0.0225 µM); IC50 (P388): 0.006 µg/mL (≈ 0.0193 µM); Activity (Mus musculus [8]): 22.6%; Activity (Mus musculus [9]): 4.6%; IC50 (MDA-MB-231): 0.019 µg/mL (≈ 0.061 µM); Activity (Mus musculus [10]): Non-toxic; Activity (HCT-116 [11]): 64%; IC50 (WiDr): 0.019 µg/mL (≈ 0.061 µM); inhibition in vivo at 200 mg/kg (HCT-116 [12]): 67.9%; IC50 (MDA-MB-468): 0.008 µg/mL (≈ 0.0257 µM); IC50 (DLD-1): 0.037 µg/mL (≈ 0.119 µM); IC50 (HCT-116 [13]): 0.005 µg/mL (≈ 0.0161 µM); Activity (HCT-116 [14]): Active; IC50 [15]: 0.045 µg/mL (≈ 0.145 µM); inhibition in vivo at 200 mg/kg (HCT-116 [16]): 54.1%
CCc1cc2c(N/N=C\c3cccs3)ncnc2s1	5.42	5.58	0.566 (≈ 1.96 µM)	1.61 (≈ 5.58 µM)	IC50 (MKN-28): 2.86 µg/mL (≈ 9.92 µM); IC50 (HCT-116 [7]): 1.21 µg/mL (≈ 4.2 µM); IC50 (P388): 1.01 µg/mL (≈ 3.5 µM); IC50 (MDA-MB-231): 1.87 µg/mL (≈ 6.48 µM); IC50 (WiDr): 1.36 µg/mL (≈ 4.72 µM); IC50 (MDA-MB-468): 0.048 µg/mL (≈ 0.166 µM); IC50 (DLD-1): 1.12 µg/mL (≈ 3.88 µM); IC50 (HCT-116 [13]): 1.34 µg/mL (≈ 4.65 µM); IC50 [15]: 2.44 µg/mL (≈ 8.46 µM)
CC(C)c1cc2c(-n3ccc(-c4cccs4)n3)ncnc2s1	< 4.21	< 4.21	–	–	Activity [17]: inactive
